A word on the IC50: it is the point on the concentration scale where inhibition reaches its midpoint. Lower therefore signals greater potency.

Here are results for 28 molecules from ChEMBL document CHEMBL1128560, “Synthesis and structure-activity relationships of analogs of 2'-deoxy-2'-(3-methoxybenzamido)adenosine, a selective inhibitor of trypanosomal glycosomal glyceraldehyde-3-phosphate dehydrogenase” (J Med Chem, 1995).

The nature of experiment [1]: TInhibition of glyceraldehyde-3-phosphate dehydrogenase in Leishmania mexicana. In outline:
(§1)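 Enzyme sources: human erythrocyte GAPDH, glycosomal GAPDH from T. brucei, and glycosomal GAPDH from L. mexicana. IC50 is the inhibitor concentration at which 50% of enzyme activity remains. Poorly soluble compounds were not tested above their solubility limit, and the remaining activity at that level was recorded instead.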

A short description of experiment [2]: Inhibition of glyceraldehyde-3-phosphate dehydrogenase in Trypanosoma brucei. In outline: as §1
The target in experiment [3] is Glyceraldehyde-3-phosphate dehydrogenase (Homo sapiens, UniProt P04406). In words: Inhibition of Glyceraldehyde-3-phosphate dehydrogenase in human erythrocytes. Format: cell-based. In outline: as §1

Where only a bound is given, the exact number is not on record here.

Glyceraldehyde-3-phosphate dehydrogenase, sequence (P04406 whole entry): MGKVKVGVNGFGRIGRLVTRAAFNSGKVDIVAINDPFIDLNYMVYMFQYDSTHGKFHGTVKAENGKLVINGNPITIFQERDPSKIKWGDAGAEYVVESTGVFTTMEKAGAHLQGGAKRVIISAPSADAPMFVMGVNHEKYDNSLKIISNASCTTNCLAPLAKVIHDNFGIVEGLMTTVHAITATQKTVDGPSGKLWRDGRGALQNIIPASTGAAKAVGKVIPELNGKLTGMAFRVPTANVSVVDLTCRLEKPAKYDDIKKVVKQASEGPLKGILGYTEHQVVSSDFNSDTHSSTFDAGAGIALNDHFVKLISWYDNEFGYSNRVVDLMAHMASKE

Regarding `COc1cccc(C(=O)N[C@@H]2[C@H](O)[C@@H](CO)O[C@H]2n2cnc3c(N)nc(C)nc32)c1`, the IC50 in experiment [1], in experiment [2] and in experiment [3] was above 10000 µM in each case.
For the molecule `Nc1ncnc2c1ncn2[C@@H]1CCC[C@H]1NC(=O)c1cccc(Br)c1`, the IC50 in experiment [1] came out at 700 µM; in experiment [2], 1500 µM; in experiment [3] it was 1500 µM.
Regarding `Nc1ncnc2c1ncn2[C@@H]1CCC[C@H]1NC(=O)c1cccc(Cl)c1`, the figures for the IC50 in experiment [1] and in experiment [2] were above 2000 µM and above 4000 µM, respectively.
As to `COc1nc2c(N)ncnc2n1[C@@H]1O[C@H](CO)[C@@H](O)[C@H]1NC(=O)c1ccccc1`, the IC50 in experiment [1] is 9000 µM; in experiment [2], 9000 µM; in experiment [3] it was above 10000 µM.
Turning to `Cc1ccc(C(=O)NCCn2cnc3c(N)ncnc32)cc1`, the concentration for half-maximal inhibition (IC50) is above 4000 µM in experiment [1] and above 2000 µM in experiment [2].
On to `NCCn1c(-c2cccs2)nc2c(N)ncnc21`, for which the figures for the IC50 in experiment [1], in experiment [2] and in experiment [3] were 1600 µM, 1800 µM and 1800 µM, respectively.
As to `CC(C)COC(=O)N[C@@H]1[C@H](O)[C@@H](CO)O[C@H]1n1cnc2c(N)ncnc21`, the IC50 in experiment [1], in experiment [2] and in experiment [3] was above 10000 µM each time.
As to `Nc1ncnc2c1nc(-c1cccs1)n2[C@@H]1O[C@H](CO)[C@@H](O)[C@H]1NC(=O)c1ccccc1`, the figures for the IC50 in experiment [1], in experiment [2] and in experiment [3] were 500 µM, 1200 µM and 1200 µM, respectively.
`Nc1ncnc2c1ncn2[C@@H]1O[C@H](CO)[C@@H](O)[C@H]1NC(=O)c1ccc(-c2ccccc2)cc1`: the IC50 in experiment [1] was 200 µM; in experiment [2] it was 200 µM; in experiment [3], 400 µM.
Turning to `Nc1ncnc2c1ncn2[C@@H]1O[C@H](CO)[C@@H](O)[C@H]1NC(=O)c1cccc(Cl)c1`, the figures for the concentration for half-maximal inhibition (IC50) in experiment [1], in experiment [2] and in experiment [3] were 200 µM, 500 µM and above 2000 µM, respectively.
In the same order, the values of `Nc1ncnc2c1nc(Sc1ncccn1)n2C1O[C@H](CO)[C@@H](O)[C@H]1O` (stereo partly drawn) are 4000 µM, 2000 µM and 8000 µM.
On to `Nc1ncnc2c1ncn2C1O[C@H](CNC(=O)C(c2ccccc2)c2ccccc2)[C@@H](O)[C@H]1O` (stereo partly drawn), for which the half-inhibitory concentration (IC50) in experiment [1], in experiment [2] and in experiment [3] was 250 µM in each case.
Turning to `Nc1ncnc2c1ncn2[C@@H]1O[C@H](CO)[C@@H](O)[C@H]1O` [ADENOSINE], the IC50 in experiment [1] is 50000 µM; in experiment [2], 100000 µM; in experiment [3], 35000 µM.
For `Nc1ncnc2c1ncn2[C@@H]1O[C@H](CO)[C@@H](O)[C@H]1NC(=O)c1ccc2[nH]cnc2c1` the same measures were 3000 µM, 3000 µM and above 10000 µM.
For the molecule `CCOc1cccc(C(=O)N[C@@H]2[C@H](O)[C@@H](CO)O[C@H]2n2cnc3c(N)ncnc32)c1`, the IC50 in experiment [1] is 400 µM; in experiment [2], 500 µM; in experiment [3] it was 600 µM.
As for `Nc1ncnc2c1nc(Br)n2[C@@H]1O[C@H](CO)[C@@H](O)[C@H]1NC(=O)c1ccccc1`, the half-inhibitory concentration (IC50) in experiment [1] was 3000 µM; in experiment [2], 6300 µM; in experiment [3], above 10000 µM.
As for `CCc1ccc(-c2ccc(C(=O)NC[C@H]3OC(n4cnc5c(N)ncnc54)[C@H](O)[C@@H]3O)cc2)cc1` (stereo partly drawn), the figures for the IC50 in experiment [1], in experiment [2] and in experiment [3] were 750 µM, above 1000 µM and above 2000 µM, respectively.
As to `Nc1ncnc2c1ncn2[C@@H]1O[C@H](CO)[C@@H](O)[C@H]1NC(=O)c1ccc2cccnc2c1`, the IC50 in experiment [1] was 500 µM; in experiment [2], 1000 µM; in experiment [3], above 2000 µM.
In the same order, the values of `COc1cccc(C(=O)N[C@@H]2[C@H](O)[C@@H](CO)O[C@H]2n2cnc3c(N)ncnc32)c1` are 300 µM, 2200 µM and above 10000 µM.
Consider `Nc1ncnc2c1ncn2[C@@H]1CCC[C@H]1NC(=O)c1ccccc1`, for which the IC50 in experiment [1] and in experiment [2] was above 4000 µM each time.
Regarding `Nc1ncnc2c1nc(-c1cccs1)n2CCNCc1ccccc1`, the IC50 in experiment [1] came out at 400 µM; in experiment [2], 500 µM; in experiment [3] it was 600 µM.
In the same order, the values of `Cc1nc(N)c2[nH]cnc2n1` are 6000 µM, 8000 µM and above 10000 µM.
In the case of `Nc1ncnc2c1ncn2CCNC(=O)c1cccc(F)c1`, the IC50 in experiment [1] and in experiment [2] was above 4000 µM each time.
For `Nc1ncnc2c1nc(-c1cccs1)n2[C@@H]1O[C@H](CO)[C@@H](O)[C@H]1O`, the results for the IC50 in experiment [1], in experiment [2] and in experiment [3] were 500 µM, 600 µM and 1300 µM, respectively.
Regarding `Nc1ncnc2c1ncn2CCNC(=O)c1cccc(Cl)c1`, the IC50 in experiment [1] and in experiment [2] was above 4000 µM in each case.
For `COc1cccc(C(=O)N[C@@H]2CCC[C@H]2n2cnc3c(N)ncnc32)c1`, the IC50 in experiment [1] is above 5000 µM; in experiment [2] it was above 4000 µM.
As to `Nc1ncnc2c1nc(SC1CCCCC1)n2C1O[C@H](CO)[C@@H](O)[C@H]1O` (stereo partly drawn), the half-inhibitory concentration (IC50) in experiment [1] was above 2000 µM; in experiment [2] it was above 1000 µM; in experiment [3] it was above 2000 µM.
`Nc1ncnc2c1ncn2[C@@H]1O[C@H](CO)[C@@H](O)[C@H]1NCc1ccccc1`: the half-maximal inhibitory concentration (IC50) in experiment [1], in experiment [2] and in experiment [3] was above 10000 µM throughout.
